Assay results: ChEMBL document CHEMBL1127344, “Tridentate ligands containing the SNS donor atom set as a novel backbone for the development of technetium brain-imaging agents” (J Med Chem, 1994)

Legend:
Rattus norvegicus [1] = species: Rattus norvegicus; experiment: Tested for biodistribution of compound at 60 min in rat blood; assay type: ADME, organism-based; settings: in vivo, 1 h
Rattus norvegicus [2] = species: Rattus norvegicus; experiment: Tested for biodistribution of compound at 60 min in rat brain; assay type: ADME, organism-based; settings: in vivo, 1 h
Rattus norvegicus [3] = species: Rattus norvegicus; experiment: Tested for biodistribution of compound at 60 min in rat kidney; assay type: ADME, organism-based; settings: in vivo, 1 h
Rattus norvegicus [4] = species: Rattus norvegicus; experiment: Tested for biodistribution of compound at 60 min in rat l intestine; assay type: ADME, organism-based; settings: in vivo, 1 h
Rattus norvegicus [5] = species: Rattus norvegicus; experiment: Tested for biodistribution of compound at 60 min in rat liver; assay type: ADME, organism-based; settings: in vivo, 1 h
Rattus norvegicus [6] = species: Rattus norvegicus; experiment: Tested for biodistribution of compound at 60 min in rat lungs; assay type: ADME, organism-based, Lung; settings: in vivo, 1 h
Rattus norvegicus [7] = species: Rattus norvegicus; experiment: Tested for biodistribution of compound at 60 min in rat muscle; assay type: ADME, organism-based, Muscle tissue; settings: in vivo, 1 h
Rattus norvegicus [8] = species: Rattus norvegicus; experiment: Tested for biodistribution of compound at 5 min in rat blood; assay type: ADME, organism-based; settings: in vivo
Rattus norvegicus [9] = species: Rattus norvegicus; experiment: Tested for biodistribution of compound at 5 min in rat heart; assay type: ADME, organism-based; settings: in vivo
Rattus norvegicus [10] = species: Rattus norvegicus; experiment: Tested for biodistribution of compound at 5 min in rat kidney; assay type: ADME, organism-based; settings: in vivo
Rattus norvegicus [11] = species: Rattus norvegicus; experiment: Tested for biodistribution of compound at 5 min in rat l intestine; assay type: ADME, organism-based; settings: in vivo
Rattus norvegicus [12] = species: Rattus norvegicus; experiment: Tested for biodistribution of compound at 5 min in rat liver; assay type: ADME, organism-based; settings: in vivo
Rattus norvegicus [13] = species: Rattus norvegicus; experiment: Tested for biodistribution of compound at 5 min in rat muscle; assay type: ADME, organism-based, Muscle tissue; settings: in vivo
Rattus norvegicus [14] = species: Rattus norvegicus; experiment: Tested for biodistribution of compound at 5 min in rat spleen; assay type: ADME, organism-based; settings: in vivo
Mus musculus [15] = species: Mus musculus; experiment: Tested for biodistribution of compound at 60 min in mice blood; assay type: ADME, organism-based; settings: in vivo, 1 h
Method in brief: (§1)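 Male Swiss albino mice, at least five per group, received HPLC-purified 99mTc complex by tail vein. The complex was reconstituted in 50% methanol (0.1 mL, 2-3 μCi). Mice were killed by cardiectomy under light ether at 1-60 min pi. Organs were weighed and γ-counted against a 1% injected-dose standard to give % dose/organ. Blood and muscle were taken as 7% and 43% of body weight.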

Mus musculus [16] = species: Mus musculus; experiment: Tested for biodistribution of compound at 60 min in mice brain; assay type: ADME, organism-based; settings: in vivo, 1 h; method in brief: as §1
Mus musculus [17] = species: Mus musculus; experiment: Tested for biodistribution of compound at 60 min in mice heart; assay type: ADME, organism-based; settings: in vivo, 1 h; method in brief: as §1
Mus musculus [18] = species: Mus musculus; experiment: Tested for biodistribution of compound at 60 min in mice kidney; assay type: ADME, organism-based; settings: in vivo, 1 h; method in brief: as §1
Mus musculus [19] = species: Mus musculus; experiment: Tested for biodistribution of compound at 60 min in mice liver; assay type: ADME, organism-based; settings: in vivo, 1 h; method in brief: as §1
Mus musculus [20] = species: Mus musculus; experiment: Tested for biodistribution of compound at 60 min in mice lungs; assay type: ADME, organism-based, Lung; settings: in vivo, 1 h; method in brief: as §1
Mus musculus [21] = species: Mus musculus; experiment: Tested for biodistribution of compound at 60 min in mice muscle; assay type: ADME, organism-based, Muscle tissue; settings: in vivo, 1 h; method in brief: as §1
Mus musculus [22] = species: Mus musculus; experiment: Tested for biodistribution of compound at 60 min in mice spleen; assay type: ADME, organism-based; settings: in vivo, 1 h; method in brief: as §1
Mus musculus [23] = species: Mus musculus; experiment: Tested for biodistribution of compound at 60 min in mice stomach; assay type: ADME, organism-based; settings: in vivo, 1 h; method in brief: as §1
Rattus norvegicus [24] = species: Rattus norvegicus; experiment: Tested for biodistribution of compound at 10 min in rat kidney; assay type: ADME, organism-based; settings: in vivo
Method in brief: (§2)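 Wistar rats under ether anesthesia were dosed through the femoral vein with 0.1 mL of 99mTc complex (3-6 μCi) and dissected 5-60 min pi. Tissue radioactivity was γ-counted against a 1% injected-dose standard and expressed as % dose/organ. Blood and muscle were calculated from sample weight assuming 7% and 43% of body weight.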

Rattus norvegicus [25] = species: Rattus norvegicus; experiment: Tested for biodistribution of compound at 10 min in rat liver; assay type: ADME, organism-based; settings: in vivo; method in brief: as §2
Rattus norvegicus [26] = species: Rattus norvegicus; experiment: Tested for biodistribution of compound at 10 min in rat s. intestine; assay type: ADME, organism-based; settings: in vivo; method in brief: as §2
Mus musculus [27] = species: Mus musculus; experiment: Tested for biodistribution of compound at 30 min in mice brain; assay type: ADME, organism-based; settings: in vivo, 0.5 h
Method in brief: (§3)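 Male Swiss albino mice, at least five per group, received 0.1 mL (2-3 μCi) of HPLC-purified 99mTc complex reconstituted in 50% methanol by tail vein. They were killed by cardiectomy under light ether anesthesia at set times (1-60 min pi). Organs were weighed and γ-counted against a 1% injected-dose standard to give % dose/organ. Blood and muscle were taken as 7% and 43% of body weight.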

Mus musculus [28] = species: Mus musculus; experiment: Tested for biodistribution of compound at 30 min in mice heart; assay type: ADME, organism-based; settings: in vivo, 0.5 h; method in brief: as §3
Mus musculus [29] = species: Mus musculus; experiment: Tested for biodistribution of compound at 30 min in mice intestine; assay type: ADME, organism-based; settings: in vivo, 0.5 h; method in brief: as §3
Mus musculus [30] = species: Mus musculus; experiment: Tested for biodistribution of compound at 30 min in mice kidney; assay type: ADME, organism-based; settings: in vivo, 0.5 h; method in brief: as §3
Mus musculus [31] = species: Mus musculus; experiment: Tested for biodistribution of compound at 30 min in mice liver; assay type: ADME, organism-based; settings: in vivo, 0.5 h; method in brief: as §3
Mus musculus [32] = species: Mus musculus; experiment: Tested for biodistribution of compound at 30 min in mice lungs; assay type: ADME, organism-based, Lung; settings: in vivo, 0.5 h; method in brief: as §3
Mus musculus [33] = species: Mus musculus; experiment: Tested for biodistribution of compound at 30 min in mice muscle; assay type: ADME, organism-based, Muscle tissue; settings: in vivo, 0.5 h; method in brief: as §3
Mus musculus [34] = species: Mus musculus; experiment: Tested for biodistribution of compound at 30 min in mice urine; assay type: ADME, organism-based; settings: in vivo, 0.5 h; method in brief: as §3

Substance: [4-methoxythio)phenolato][N,N-bis(2-mercaptoethyl)-N',N'-diethylethylenediamine] oxotechnetium
- Dose/organ (Rattus norvegicus [1]): 4.8%
- Dose/organ (Rattus norvegicus [2]): 0.46%
- Dose/organ (Rattus norvegicus [3]): 8.73%
- Dose/organ (Rattus norvegicus [4]): 1.05%
- Dose/organ (Rattus norvegicus [5]): 35.74%
- Dose/organ (Rattus norvegicus [6]): 1.14%
- Dose/organ (Rattus norvegicus [7]): 10.6%
- Dose/organ (Rattus norvegicus [8]): 18.89%
- Dose/organ (Rattus norvegicus [9]): 0.64%
- Dose/organ (Rattus norvegicus [10]): 3.22%
- Dose/organ (Rattus norvegicus [11]): 2.64%
- Dose/organ (Rattus norvegicus [12]): 19.32%
- Dose/organ (Rattus norvegicus [13]): 28.6%
- Dose/organ (Rattus norvegicus [14]): 0.58%
- Dose/organ (Mus musculus [15]): 1.21%
- Dose/organ (Mus musculus [16]): 1.54%
- Dose/organ (Mus musculus [17]): 0.12%
- Dose/organ (Mus musculus [18]): 1.59%
- Dose/organ (Mus musculus [19]): 35.12%
- Dose/organ (Mus musculus [20]): 1.79%
- Dose/organ (Mus musculus [21]): 6.86%
- Dose/organ (Mus musculus [22]): 0.21%
- Dose/organ (Mus musculus [23]): 2.34%
- Dose/organ (Rattus norvegicus [24]): 4.26%
- Dose/organ (Rattus norvegicus [25]): 24.09%
- Dose/organ (Rattus norvegicus [26]): 6.34%
- Dose/organ (Mus musculus [27]): 1.71%
- Dose/organ (Mus musculus [28]): 0.19%
- Dose/organ (Mus musculus [29]): 18.99%
- Dose/organ (Mus musculus [30]): 2.19%
- Dose/organ (Mus musculus [31]): 25.58%
- Dose/organ (Mus musculus [32]): 3.09%
- Dose/organ (Mus musculus [33]): 8.18%
- Dose/organ (Mus musculus [34]): 5.06%
